Measurements from ChEMBL document CHEMBL4513216, “Probing the Open Global Health Chemical Diversity Library for Multistage-Active Starting Points for Next-Generation Antimalarials” (ACS Infect Dis, 2020).

Assay: Toxicity liver stage against HepG2, at 10uM
Format: cell-based
Set-up: test concentration 10 uM, cell line HepG2-A16-CD81EGFP
Conditions: human, HepG2-A16-CD81EGFP cells; read-out: INHIBITION
Procedure, shortened: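 Uninfected HepG2-A16-CD81EGFP cells, 3 × 10^3 per well, 1536-well, plated on prespotted compound at 10 μM final, parasite-free screening media added to match infected plates; puromycin 10 μM positive, DMSO 0.5% negative; run in parallel with 48 h PbLuc assay at 37 °C, 5% CO2; viability by CellTiter-Glo luminescence, normalized to controls.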

Row | Structure (SMILES) | cytotoxicity at 10 µM [%]
1 | Fc1ccc(-c2noc(CN3CCC(c4cc[nH]n4)CC3)n2)cc1 | 18.4
2 | Cc1nn(-c2ccccn2)c(C)c1[C@@H]1C=C[C@@H](NC(=O)CCC(=O)O)C1 | 4.59
3 | O=C(CCCSc1ccc(NC(=O)C2CC2)nn1)NCC1CCCO1 (stereo not given) | -4.45
4 | Cc1cc(C(=O)NCC(Cc2cccc(F)c2)N2CCCCC2=O)no1 (stereo not given) | 2.68
5 | CC(C)S(=O)(=O)NCC(Cc1cccc(F)c1)N1CCNC1=O (stereo not given) | -1
6 | CC(=O)c1ccc(S(=O)(=O)NCC2CCN(c3cnccn3)CC2)cc1 | 0.723
7 | O=C(Cc1ccc(F)cc1)NCCNc1cc(N2CCCC2)cnn1 | -3.29
8 | O=C(NCCc1ccccn1)[C@@]12CCO[C@@H]1CCN(c1ncccn1)C2 | 4.26
9 | N#Cc1ccc2c(c1)CN(C(=O)C1CC=CC1)C2c1cnco1 (stereo not given) | -0.0499
10 | O=C(NC1CCCC1)NC1CCc2[nH]c(=O)ccc2C1 (stereo not given) | 7.91
11 | CS(=O)(=O)NCc1noc2c1CN(C(=O)c1ccsc1)CC2 | 7.86
12 | Cc1noc([C@@H]2CCO[C@@H]3CCN(C(=O)Cc4ccsc4)C[C@@H]32)n1 | 10.4
13 | COCC1CN(Cc2ccoc2)Cc2cn(CC3CCCC3)nc21 (stereo not given) | 4.32
14 | CN1CCc2c(C#N)c(NCCN3CCOCC3)n3cnnc3c2C1 | -2.84
15 | Cc1cc(C)cc(Nc2nc(C)cc(=O)n2CC(=O)NC(C)C)c1 | -7.3
16 | Cn1c(=O)n(C)c2cc(C3SCC(=O)Nc4ccsc43)ccc21 (stereo not given) | 4.49
17 | O=C([C@H]1C[C@H]2OCC[C@H]2N(C(=O)c2ccncc2)C1)N1CCCCO1 | -6.77
18 | O=C1CNc2ncnc(Nc3cnn(Cc4ccccc4)c3)c2N1 | 7.38
19 | O=C(c1cccc(-n2cnnc2)c1)N1C[C@@H](O)[C@H](N2CCOCC2)C1 | 2.26
20 | COCCNc1ccc(CC2CCCN(C3CCCC3)C2)nn1 (stereo not given) | 3.07
21 | CNC(=O)CCc1cc(C)nc(C2CCN(c3cnccn3)CC2)c1 | 1.31
22 | Cc1nc(N)cc(C2CN(C(=O)c3cscn3)CCO2)n1 (stereo not given) | 7.03

Row | Structure (SMILES) | cytotoxicity at 10 µM [%]
23 | c1cc(-c2cncc(C3CCNCC3)n2)n[nH]1 | 3.42
24 | O=C(c1ccc2c(c1)OCO2)N1CCC(C(=O)O)(c2ccccc2)CC1 | 7.33
25 | O=C1NC2(Cc3ccccc31)CN(CC1CCOCC1)C2 | 14
26 | Cc1cc(C2CCCN2C(=O)COc2ccc(CC#N)cc2)on1 (stereo not given) | -49.6
27 | CCN(Cc1cccc(C(N)=O)c1)c1ccccc1 | 2.91
28 | CCC(=O)NC(c1ccc(C)cc1)c1cccc(S(C)(=O)=O)c1 (stereo not given) | -7.62
29 | CCOc1ccc(NC(=O)NCCCN(C)S(C)(=O)=O)cc1C | 2.79
30 | Cc1noc(C)c1CS(=O)(=O)CC(=O)NCCc1ccccc1 | -5.83
31 | CC(C)n1nc2c(cc1=O)CN(c1nc3ccccc3s1)CC2 | -1.99
32 | Cc1cccc(C)c1NC(=O)CNC(C)Cc1ccsc1 (stereo not given) | -6.12
33 | CC(C)(C)OC(=O)N1CCC(NC2CC2)CC1 | -5.64
34 | CC(=O)N(Cc1ncc(C)o1)C1CCN(Cc2nnc(C3CC3)o2)C1 (stereo not given) | 5.08
35 | CC(C)n1c(C2CCCN(CC(=O)NC3CC3)C2)nc2ccccc21 (stereo not given) | -5.54
36 | CSC(C)(C)CNC(=O)NC1CCC1 | -7.32
37 | O=C(NC1CCN(c2cccc(OC(F)(F)F)c2)C1=O)C1CCC1 (stereo not given) | -3.11
38 | Clc1cnccc1N1CCCOCC1 | -0.625
39 | CSc1ccc(C(CNC(C)=O)N2CCc3sccc3C2)cc1 (stereo not given) | 6.84
40 | CCCc1n[nH]c(C2CN(C(=O)CCn3nc(C)cc3C)CCO2)n1 (stereo not given) | -11.9
41 | Cn1cc(Br)cc(NC(=O)CC(C)(C)C)c1=O | 5.82
42 | Cc1nn(C)c(C)c1CCC(=O)Nc1nnc(C2CC2)s1 | -10.1
43 | CCCS(=O)(=O)N(C)C(=O)CCc1ccsc1 | 0.321
44 | c1ccc(-n2nnnc2CNCc2ccc3c(c2)OCCO3)cc1 | 9.35

Row | Structure (SMILES) | cytotoxicity at 10 µM [%]
45 | CCC(C(=O)NCC1CCN(c2ccncc2)CC1)N(C)C (stereo not given) | 15
46 | Cc1ccc(N2CCC(NCc3cnc(C4CCC4)s3)CC2)nc1 | 6.75
47 | CC(=O)c1cccc(S(=O)(=O)N2CCC(c3n[nH]c(C)n3)CC2)c1 | -5.83
48 | COc1cncc(N2CCN(Cc3cccn3C)CC2)n1 | 6.09
49 | CN(CC1CCCC1)C(=O)c1cn(C)nc1-c1cccnc1 | -0.0402
50 | COc1cccc(CC2CCCN2CC(N)=O)c1 (stereo not given) | -55.6
51 | CN(Cc1ccc(OC(F)F)cc1)C(=O)CS(=O)(=O)c1ccc(Cl)cc1 | 5.19
52 | CCSc1cc(C(=O)NCc2ccccc2O)ccn1 | -3.81
53 | O=C(NCC1CC1)C1CN(C(=O)NC2CCCC2)Cc2cncn2C1 (stereo not given) | -106
54 | CS(=O)(=O)NCc1nnc2n1CCN(Cc1cccs1)C2 | -1.57
55 | O=C(Nc1ccccc1)c1cc2n(n1)CCCN(C(=O)N1CCCC1)C2 | -70.3
56 | O=C(c1cccc(Cl)c1)N1CC[C@@H](N2CCC(O)CC2)[C@H](O)C1 | -1.61
57 | CC(C)N(Cc1c[nH]nc1-c1ccc2c(c1)OCO2)Cc1nccn1C | -7.8
58 | CCOc1ncccc1-c1cc2c(cc1C(N)=O)OCO2 | -0.421
59 | O=C(Cn1cccn1)N1CCC(Cn2cc(-c3ccsc3)nn2)CC1 | -0.554
60 | CC(=O)N[C@@H]1Cc2ccccc2[C@H]1Nc1cc(C2CC2)ncn1 | -45.2
61 | CC(Cn1cccn1)n1cnc2ccc(F)cc2c1=O (stereo not given) | 0.956
62 | CCc1ccc(CN(C)Cc2nc(-c3cnccn3)no2)nc1 | 3.57
63 | Cn1ncc2c(N3CCS(=O)(=O)CC3)nc(-c3cccnc3)nc21 | 4.38
64 | CCc1nnc(CN(C)Cc2cccc(C(=O)Nc3ccnn3C)c2)o1 | -3.7
65 | COC[C@@]12CC[C@@H](N3CCOCC3)C[C@H]1CCN(c1ncccc1F)C2 | -3.47
66 | COCC(Nc1nc(N(C)C)nc2c1CCNCC2)c1ccccn1 (stereo not given) | 1.58

Row | Structure (SMILES) | cytotoxicity at 10 µM [%]
67 | CCCn1cnnc1CNC1CCSC1 (stereo not given) | -1.1
68 | CS(=O)(=O)N1CCC(Oc2ccc(C(=O)NCC3CCC3)cc2Cl)CC1 | 12
69 | CSc1ccc(C(C(=O)O)N2CCCC2)cc1 (stereo not given) | 1.16
70 | CNC(=O)C1(N(C)CCc2ccccc2)Cc2ccccc2C1 | 11.5
71 | Cc1cc(NCCCc2c(C)noc2C)nc(N)n1 | 12
72 | c1ccc(CCCn2cc(-c3nc(CN4CCOCC4)no3)nn2)cc1 | 2.14
73 | O=C(O)c1ccnc(-c2ccnc(COc3cccc(F)c3)n2)c1 | -2.31
74 | CNc1nc(C(=O)N2CCN(c3cc(C)nc(C)c3)CC2)cs1 | 3.78
75 | Cc1cc2cc(C(=O)N3CCN(CCO)[C@@H]4CS(=O)(=O)C[C@@H]43)ccc2o1 | -0.357
76 | CC1CCN(CC2(O)CCCN(Cc3cccc(F)c3F)C2=O)CC1 (stereo not given) | 0.801
77 | Cc1nc2ccc(S(=O)(=O)Nc3c(C)nn(CC(=O)O)c3C)cc2s1 | -2.83
78 | CNc1cc(C)nc(N2CCC3(CC2)[C@H](O)C[C@@H]3OC)n1 | -6.72
79 | CN(C)Cc1cn(CC2CCCN(c3nccc4occc34)C2)nn1 (stereo not given) | -9.67
80 | CCC(C(=O)NCc1cccnc1)N(c1cccc(C)c1)S(C)(=O)=O (stereo not given) | 2.57
81 | Cc1cc(C)nc(N2CCC(NCCSc3nnnn3C)CC2)n1 | -6.88
82 | COCC(=O)NCc1cccnc1-n1cnc2ccccc21 | -2.8
83 | Cc1cc(N2CCN(Cc3ccc(C)o3)CC2)cc(C)n1 | -6.61
84 | CC(C)C(NC(=O)Nc1ccccn1)c1cccs1 (stereo not given) | 2.27
85 | COc1ccc(-c2nc(C(=O)NCC3CCOC3)cs2)cc1OC (stereo not given) | 2.39
86 | CCOc1ccnc(N2CCN(C(=O)c3ccncc3)CC2)n1 | -4.6
87 | O=C(CCC1CCCO1)NCc1ccccc1Cn1cncn1 (stereo not given) | -4.05
88 | Cc1noc(C(C)N2CCN(Cc3ccco3)CC2)n1 (stereo not given) | -3.37

Row | Structure (SMILES) | cytotoxicity at 10 µM [%]
89 | CN(Cc1cnn(C)c1)C(=O)NCc1cc(Br)cs1 | -10.1
90 | CCn1cc(NC(=O)NCC(c2ccc(OC)cc2)N(C)C)cn1 (stereo not given) | -2.4
91 | O=S(=O)(NCc1ccccc1Cn1cncn1)N1CCCCCC1 | 0.512
92 | Cc1cc(C)c(CNC(=O)N2CCCC2c2ccc(F)cc2)c(=O)[nH]1 (stereo not given) | 1.38
93 | COC(=O)c1cccc(C(=O)NCc2ccc3c(c2)CCCN3C)c1 | -11.7
94 | CN(Cc1ccsc1)C(=O)c1cccc(S(=O)(=O)NC(C)(C)C)c1 | -8.03
95 | CN(C)C(CNC(=O)c1cc2c([nH]c1=O)CCCC2=O)c1ccsc1 (stereo not given) | -1.96
96 | Cc1ccccc1-n1ncc(C(=O)N2CCCC2c2cnn(C)c2)c1C (stereo not given) | -4.84
97 | NC(=O)CN1CCC(NC(=O)Nc2nccs2)CC1 | -5.9
98 | CCc1nnc2n1CCN(Cc1csc(-c3ccc(C)o3)n1)C2 | -1.5
99 | Cc1nc(Nc2cnccn2)cc(C2CCCN2)n1 (stereo not given) | -9.46
100 | COc1ccc(CNC(=O)N2CCN(CC(O)C3CC3)CC2)cc1 (stereo not given) | 7.11
101 | Cn1cc(N2C[C@@H]3CN(Cc4ccccn4)C[C@@H]3C2=O)cn1 | -95.6
102 | Cc1cnccc1-c1cnn(CCNC(=O)c2ccccn2)c1C1CC1 | 56.3
103 | CN(C)CCOC[C@H]1CC[C@H]2[C@H](CCN2C(=O)c2ccoc2)O1 | -81.5
104 | Cc1cc(N(C)C)nc(C2CCNC2)n1 (stereo not given) | 0.812
105 | O=C(C1=CCCC1)N1CCC[C@]2(C[C@@H](OCc3ccccn3)CO2)C1 | 9.79
106 | Cn1cccc1C(=O)N[C@H]1CN(Cc2ccoc2)[C@@H]2CCCO[C@H]12 | -88.7
107 | COc1ccc(CN2C[C@@H](OCc3ccccn3)[C@H]3COC[C@H]32)cc1 | 3.63
108 | Cc1ccc(CN2CCc3ncnc(C4CC4)c3CC2)s1 | 4.63
109 | Cc1noc(C)c1CN1CC[C@@H]2O[C@H](COCC3CC3)CC[C@@H]21 | 5.65
110 | O=C(CC1[C@H]2CN(C(=O)c3cccnc3)C[C@@H]12)Nc1cccnc1 (stereo not given in full) | 7.37
